Results from ChEMBL document CHEMBL4715780, “Biological evaluation of tetracationic compounds based on two 1,4-diazabicyclo[2.2.2]octane moieties connected by different linkers” (Bioorg Med Chem, 2016).
Values after ≈ are worked out from the molar mass of the structure shown.

Experiments:
Salmonella typhimurium [1] = assay: Antibacterial activity against Salmonella enterica ATCC 14028 assessed as concentration required to inhibit visible growth by CLSI protocol based serial microdilution method; assay type: functional, Salmonella enterica subsp. enterica serovar Typhimurium
Enterococcus faecalis [2] = assay: Antibacterial activity against Enterococcus faecalis ATCC 51299 assessed as concentration required to inhibit visible growth by CLSI protocol based serial microdilution method; assay type: functional
Influenza A virus = assay: Antiviral activity against Influenza A virus (A/Puerto Rico/8/34 (H1N1) infected in MDCK cells assessed as decrease in viral titer preincubated for 1 hr followed by viral infection and cultivated for 48 hrs followed by supernatant transferred to chicken erythrocyte for 1 hr followed by measuring ability to cause positive hemagglutination; assay type: functional, organism-based; settings: A/Puerto Rico/8/1934(H1N1)
In short: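 MDCK monolayers in MEM were pre-incubated with compound for 1 h at 37 °C, then infected with 10-fold virus dilutions (10⁻¹–10⁻⁶) and held 48 h at 37 °C, 5% CO₂. Supernatant was mixed with an equal volume of 1% chicken erythrocytes, 60 min at room temperature. Titre was taken from the highest dilution giving full agglutination (log₁₀ EID₅₀). Triplicate per concentration.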

Pseudomonas aeruginosa [3] = assay: Antibacterial activity against Pseudomonas aeruginosa ATCC 9027 assessed as bacterial growth inhibition by CLSI protocol based serial microdilution method; assay type: functional
Staphylococcus aureus [4] = assay: Antibacterial activity against […] Staphylococcus aureus ATCC 25923 assessed as bacterial growth inhibition by CLSI protocol based serial microdilution method; assay type: functional
[5] = Cytotoxicity against MDCK cells assessed as cell death incubated for 48 hrs by MTT assay; assay type: cell-based, Canis lupus familiaris; settings: dog
Staphylococcus aureus [6] = assay: Antibacterial activity against […] Staphylococcus aureus ATCC 25923 assessed as concentration required to inhibit visible growth by CLSI protocol based serial microdilution method; assay type: functional
Candida albicans [7] = assay: Antifungal activity against Candida albicans CEMTC 34 assessed as concentration required to inhibit visible growth by CLSI protocol based serial microdilution method; assay type: functional
In short: (§1)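 Candida albicans grown in Sabouraud dextrose broth with two-fold serial compound dilutions from water stocks; final inoculum about 5 × 10⁵ CFU/mL. Incubated at 37 °C with orbital shaking (580 rpm). MIC is the lowest concentration preventing growth, by absorbance at 595 nm. MFC is the lowest concentration with no visible growth. Duplicates in two separate experiments.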

Escherichia coli [8] = assay: Antibacterial activity against Escherichia coli ATCC 25922 assessed as bacterial growth inhibition by CLSI protocol based serial microdilution method; assay type: functional
Proteus vulgaris [9] = assay: Antibacterial activity against Proteus vulgaris ATCC 6380 assessed as concentration required to inhibit visible growth by CLSI protocol based serial microdilution method; assay type: functional
Enterococcus faecalis [10] = assay: Antibacterial activity against Enterococcus faecalis ATCC 51299 assessed as bacterial growth inhibition by CLSI protocol based serial microdilution method; assay type: functional
Citrobacter freundii [11] = assay: Antibacterial activity against Citrobacter freundii ATCC 8090 assessed as bacterial growth inhibition by CLSI protocol based serial microdilution method; assay type: functional
Salmonella typhimurium [12] = assay: Antibacterial activity against Salmonella enterica ATCC 14028 assessed as bacterial growth inhibition by CLSI protocol based serial microdilution method; assay type: functional, Salmonella enterica subsp. enterica serovar Typhimurium
Pseudomonas aeruginosa [13] = assay: Antibacterial activity against Pseudomonas aeruginosa ATCC 9027 assessed as concentration required to inhibit visible growth by CLSI protocol based serial microdilution method; assay type: functional
Candida albicans [14] = assay: Antifungal activity against Candida albicans CEMTC 34 assessed as fungal growth inhibition by CLSI protocol based serial microdilution method; assay type: functional; in short: as §1
[15] = Selectivity index, ratio of CC50 for MDCK cells to EC50 for Influenza A virus (A/Puerto Rico/8/34 (H1N1)) infected in MDCK cells; assay type: toxicity, cell-based; settings: dog, read-out: Ratio CC50/EC50
In short: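 Ratio of CC₅₀ to EC₅₀, both in MDCK cells, with cytotoxicity run in parallel with the antiviral assay. EC₅₀ is the concentration halving virus production (0.3 log₁₀ EID₅₀ titre drop). It was obtained after 1 h compound pre-incubation, infection, 48 h at 37 °C, and hemagglutination read-out with 1% chicken erythrocytes.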

Citrobacter freundii [16] = assay: Antibacterial activity against Citrobacter freundii ATCC 8090 assessed as concentration required to inhibit visible growth by CLSI protocol based serial microdilution method; assay type: functional
Proteus vulgaris [17] = assay: Antibacterial activity against Proteus vulgaris ATCC 6380 assessed as bacterial growth inhibition by CLSI protocol based serial microdilution method; assay type: functional
Escherichia coli [18] = assay: Antibacterial activity against Escherichia coli ATCC 25922 assessed as concentration required to inhibit visible growth by CLSI protocol based serial microdilution method; assay type: functional
[19] = Selectivity index, ratio of CC50 for HEK293T cells assessed as reduction in cell viability measured after 24 hrs by MTT assay to MIC for Salmonella enterica ATCC 14028 assessed as bacterial growth inhibition by CLSI protocol based serial microdilution method; assay type: toxicity; settings: human, read-out: Selectivity Index
[20] = Selectivity index, ratio of CC50 for HEK293T cells assessed as reduction in cell viability measured after 24 hrs by MTT assay to MIC for Citrobacter freundii ATCC 8090 assessed as bacterial growth inhibition by CLSI protocol based serial microdilution method; assay type: toxicity; settings: human, read-out: Selectivity Index
[21] = Cytotoxicity against human MCF7 cells assessed as reduction in cell viability measured after 24 hrs by MTT assay; assay type: cell-based
In short: (§2)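 HEK293T or MCF-7 cells in IMDM with 10% FBS, seeded at 20,000 per well and grown overnight. Compounds at […] in fresh medium for 24 h at 37 °C, 5% CO₂. MTT then added for 4 h, precipitate dissolved overnight in SDS-HCl, absorbance read at 570 nm. Viability expressed relative to untreated cells, giving CC₅₀. Duplicate wells, at least two independent repeats.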

[22] = Selectivity index, ratio of CC50 for HEK293T cells assessed as reduction in cell viability measured after 24 hrs by MTT assay to MIC for Enterococcus faecalis ATCC 51299 assessed as bacterial growth inhibition by CLSI protocol based serial microdilution method; assay type: toxicity; settings: human, read-out: Selectivity Index
[23] = Selectivity index, ratio of CC50 for HEK293T cells assessed as reduction in cell viability measured after 24 hrs by MTT assay to MIC for Escherichia coli ATCC 25922 assessed as bacterial growth inhibition by CLSI protocol based serial microdilution method; assay type: toxicity; settings: human, read-out: Selectivity Index
[24] = Selectivity index, ratio of CC50 for HEK293T cells assessed as reduction in cell viability measured after 24 hrs by MTT assay to MIC for Staphylococcus aureus ATCC 25923 assessed as bacterial growth inhibition by CLSI protocol based serial microdilution method; assay type: toxicity; settings: human, read-out: Selectivity Index
[25] = Selectivity index, ratio of CC50 for HEK293T cells assessed as reduction in cell viability measured after 24 hrs by MTT assay to MIC for Candida albicans CEMTC 34 assessed as bacterial growth inhibition by CLSI protocol based serial microdilution method; assay type: toxicity; settings: human, read-out: Selectivity Index
In short: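 SI = CC₅₀ (HEK293T) / MIC. HEK293T cells were seeded at 20,000/well overnight, then exposed to 10–250 µg/mL in IMDM with 10% FBS for 24 h. MTT was added for 4 h, solubilised with SDS-HCl, and read at 570 nm; duplicates, ≥2 independent runs. MIC came from two-fold dilutions in Sabouraud dextrose broth at ~5 × 10⁵ CFU/mL, 37 °C with shaking, read at 595 nm, in duplicate.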

[26] = Selectivity index, ratio of CC50 for HEK293T cells assessed as reduction in cell viability measured after 24 hrs by MTT assay to MIC for Proteus vulgaris ATCC 6380 assessed as bacterial growth inhibition by CLSI protocol based serial microdilution method; assay type: toxicity; settings: human, read-out: Selectivity Index
[27] = Selectivity index, ratio of CC50 for HEK293T cells assessed as reduction in cell viability measured after 24 hrs by MTT assay to MIC for Pseudomonas aeruginosa ATCC 9027 assessed as bacterial growth inhibition by CLSI protocol based serial microdilution method; assay type: toxicity; settings: human, read-out: Selectivity Index
[28] = Cytotoxicity against HEK293T cells assessed as reduction in cell viability measured after 24 hrs by MTT assay; assay type: cell-based, HEK-293T; settings: human; in short: as §2

Compound | MBC (Salmonella typhimurium [1]) [µg/mL] | MBC (Enterococcus faecalis [2]) [µg/mL] | EC50 (Influenza A virus) [µg/mL] | MIC (Pseudomonas aeruginosa [3]) [µg/mL] | MIC (Staphylococcus aureus [4]) [µg/mL] | CC50 at 48 h [5] [µg/mL] | MBC (Staphylococcus aureus [6]) [µg/mL] | MFC (Candida albicans [7]) [µg/mL] | MIC (Escherichia coli [8]) [µg/mL] | MBC (Proteus vulgaris [9]) [µg/mL] | MIC (Enterococcus faecalis [10]) [µg/mL] | MIC (Citrobacter freundii [11]) [µg/mL] | MIC (Salmonella typhimurium [12]) [µg/mL] | MBC (Pseudomonas aeruginosa [13]) [µg/mL] | MIC (Candida albicans [14]) [µg/mL] | selectivity ratio [15] | MBC (Citrobacter freundii [16]) [µg/mL] | MIC (Proteus vulgaris [17]) [µg/mL] | MBC (Escherichia coli [18]) [µg/mL] | CC50 at 24 h [21] [µg/mL] | other results
C#CCOCCCCCN(CC[N+]12CC[N+](CCCCCCCCCCCC)(CC1)CC2)CC[N+]12CC[N+](CCCCCCCCCCCC)(CC1)CC2.[Cl-].[Cl-].[Cl-].[Cl-] | 3.1 | 3.1 | 10 | 6.3 | 1.6 | 14.9 | 3.1 | 25 | 3.1 | > 100 | 1.6 | 3.1 | 3.1 | 12.5 | 25 | 1 | 3.1 | 100 | 3.1 |  | 
CCCCCCCCCCCC[N+]12CC[N+](CCCCC[N+]34CC[N+](CCCCCCCCCCCC)(CC3)CC4)(CC1)CC2 | 3.1 | 1.6 | 2.4 | 3.1 | 0.6 | 9.7 | 1.2 | 12.5 | 1.6 | > 100 | 1.6 | 1.6 | 1.6 | 6.3 | 6.3 | 4 | 3.1 | > 100 | 3.1 | 7 | selectivity ratio at 24 h [19]: 5; selectivity ratio at 24 h [20]: 5; selectivity ratio at 24 h [22]: 5; selectivity ratio at 24 h [23]: 5; selectivity ratio at 24 h [24]: 13; selectivity ratio at 24 h [25]: 1; selectivity ratio at 24 h [26]: < 1; selectivity ratio at 24 h [27]: 2; CC50 at 24 h [28]: 7.5 µg/mL
CCCCCCCCCCCC[N+]12CC[N+](Cc3nnn(CCCCC(=O)OC)c3C[N+]34CC[N+](CCCCCCCCCCCC)(CC3)CC4)(CC1)CC2.[Cl-].[Cl-].[Cl-].[Cl-] | 3.1 | 3.1 | > 11 | 6.3 | 1.6 | 20.6 | 3.1 | 12.5 | 3.1 | > 100 | 1.6 | 1.6 | 3.1 | 12.5 | 6.3 | < 2 | 3.1 | 100 | 3.1 |  | 
O=C(O)c1cn(C2CC2)c2cc(N3CCNCC3)c(F)cc2c1=O [CIPROFLOXACIN] |  |  |  |  |  |  |  |  |  |  |  |  |  |  |  |  |  |  |  | 60 (≈ 181 µM) | CC50 at 24 h [28]: > 60 µg/mL
CCCCCCCCCCCC[N+]12CC[N+](CCCCCCCC[N+]34CC[N+](CCCCCCCCCCCC)(CC3)CC4)(CC1)CC2 | 6.3 | 1.6 | 2.2 | 3.1 | 0.6 | 4.5 | 1.6 | 12.5 | 1.6 | > 100 | 1.6 | 3.1 | 3.1 | 6.3 | 6.3 | 2 | 6.3 | 100 | 3.1 |  | 
CCCCCCCCCCCC[N+]12CC[N+](CCNCC[N+]34CC[N+](CCCCCCCCCCCC)(CC3)CC4)(CC1)CC2.[Cl-].[Cl-].[Cl-].[Cl-] | 3.1 | 1.6 | 2.2 | 1.6 | 0.6 | 7.7 | 12 | 12.5 | 16 | 50 | 0.8 | 3.1 | 1.6 | 6.3 | 12.5 | 4 | 3.1 | 50 | 3.1 |  | 
CCOC(=O)C1=C[C@@H](OC(CC)CC)[C@H](NC(C)=O)[C@@H](N)C1 [OSELTAMIVIR] |  |  | 0.3 (≈ 0.96 µM) |  |  | 300 (≈ 960 µM) |  |  |  |  |  |  |  |  |  | 1000 |  |  |  |  | 
CCCCCCCCCCCC[N+]12CC[N+](Cc3cccc(-c4ccccc4C[N+]45CC[N+](CCCCCCCCCCCC)(CC4)CC5)c3)(CC1)CC2 | 3.1 | 1.6 |  | 3.1 | 0.6 |  | 1.2 | 6.3 | 1.6 | 100 | 0.8 | 1.6 | 1.6 | 6.3 | 1.6 |  | 1.6 | 50 | 3.1 |  | 
Clc1ccccc1C(c1ccccc1)(c1ccccc1)n1ccnc1 [CLOTRIMAZOLE] |  |  |  |  |  |  |  | 400 (≈ 1160 µM) |  |  |  |  |  |  | 400 (≈ 1160 µM) |  |  |  |  | 5 (≈ 14.5 µM) | selectivity ratio at 24 h [25]: < 1; CC50 at 24 h [28]: 7 µg/mL (≈ 20.3 µM)
CCCCCCCCCCCC[N+]12CC[N+](Cc3nnn(CCCCCN=[N+]=[N-])c3C[N+]34CC[N+](CCCCCCCCCCCC)(CC3)CC4)(CC1)CC2.[Cl-].[Cl-].[Cl-].[Cl-] | 3.1 | 1.6 | 4.2 | 3.1 | 1.6 | 12.9 | 3.1 | 12.5 | 1.6 | > 100 | 1.6 | 1.6 | 1.6 | 6.3 | 12.5 | 3 | 3.1 | 50 | 3.1 |  | 
